{"data": "Experimental data from different studies", "target": "Ankyrin repeat and protein kinase domain-containing protein 1 (ANKK1, Homo sapiens, UniProt Q8NFD2)", "One construct used (Q8NFD2 1-765)": "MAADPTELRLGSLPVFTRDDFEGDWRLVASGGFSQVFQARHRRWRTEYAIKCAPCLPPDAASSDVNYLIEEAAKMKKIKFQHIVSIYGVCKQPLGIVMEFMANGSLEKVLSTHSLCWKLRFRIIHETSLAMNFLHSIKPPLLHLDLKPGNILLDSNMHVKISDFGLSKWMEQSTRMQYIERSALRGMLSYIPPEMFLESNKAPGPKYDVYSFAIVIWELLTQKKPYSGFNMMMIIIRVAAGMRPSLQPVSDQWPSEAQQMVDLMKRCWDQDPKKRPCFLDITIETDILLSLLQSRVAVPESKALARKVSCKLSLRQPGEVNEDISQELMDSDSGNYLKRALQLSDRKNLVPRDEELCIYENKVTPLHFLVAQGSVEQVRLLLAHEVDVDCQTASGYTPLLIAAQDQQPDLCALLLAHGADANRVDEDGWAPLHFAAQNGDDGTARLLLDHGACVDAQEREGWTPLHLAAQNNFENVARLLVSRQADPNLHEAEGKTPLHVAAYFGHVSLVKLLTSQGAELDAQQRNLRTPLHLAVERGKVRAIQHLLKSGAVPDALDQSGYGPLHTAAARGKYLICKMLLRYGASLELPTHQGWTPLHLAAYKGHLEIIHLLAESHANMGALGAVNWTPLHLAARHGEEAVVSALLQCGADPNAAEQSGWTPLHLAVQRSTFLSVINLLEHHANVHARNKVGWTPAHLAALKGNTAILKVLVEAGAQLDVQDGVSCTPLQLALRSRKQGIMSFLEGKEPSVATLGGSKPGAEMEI", "note": "Protocols differ between the studies behind these lines."}
{"Compound": "COc1ccnn2ncc(-c3ccnc(N(C)C)n3)c12", "test": "binding", "setting": "1 µM", "remaining binding [%]": 78}
{"Compound": "O=c1nc(-c2ccccn2)sc2ccccc12", "test": "binding, competition with immobilised ligand", "setting": "1 µM", "remaining binding [%]": 100}
{"Compound": "O=C(Nc1c[nH]nc1C(=O)NC1CCNCC1)c1cc(F)cc(F)c1", "test": "binding, competition with immobilised ligand", "setting": "1 µM", "remaining binding [%]": 100}
{"Compound": "COc1cnc(Nc2cccc(S(N)(=O)=O)c2)nc1N1CCN(c2ccccc2)CC1", "test": "binding, competition with immobilised ligand", "setting": "1 µM", "remaining binding [%]": 97}
{"Compound": "COc1ncc2cc3ccccc3nc2c1C#N", "test": "cell-free assay, competition with immobilised ligand", "setting": "5 µM", "remaining binding [%]": 100}
{"Compound": "CN(C)c1nccc(-c2cnn3ncccc23)n1", "test": "binding", "setting": "1 µM", "remaining binding [%]": 100}
{"Compound": "O=C(O)[C@H]1[C@H](Cn2nnc3ccccc3c2=O)CC[C@@H]1C(=O)c1ccc(OCCC2CCOCC2)cc1", "test": "cell-free assay, competition with immobilised ligand", "setting": "1 µM", "remaining binding [%]": 100}
{"Compound": "c1cncc(-c2cccc(Nc3nccc(NC4CCCCC4)n3)c2)c1", "test": "binding, competition with immobilised ligand", "setting": "10 µM", "remaining binding [%]": 47}
{"Compound": "O=C(NCCCN1CCOCC1)c1ccc(Nc2nccc(-c3cc4ccccc4s3)n2)cc1", "test": "binding, competition with immobilised ligand", "setting": "1 µM", "remaining binding [%]": 71}
{"Compound": "CN(CCCC(F)(F)F)c1nccc(-c2cnn3ncccc23)n1", "test": "binding", "setting": "1 µM", "remaining binding [%]": 95}
{"Compound": "O=C(NCCCC1CCCCC1)c1ccc(CNC(=O)c2cnn(-c3ccccc3)c2C(F)(F)F)cc1", "test": "cell-free assay, competition with immobilised ligand", "setting": "0.1 µM", "remaining binding [%]": 100}
{"Compound": "C[C@H]1CCN(c2nccc(-c3cnn4ncccc34)n2)C1", "test": "binding", "setting": "1 µM", "remaining binding [%]": 83}
{"Compound": "O=C(N1CCS(=O)(=O)CC1)N1C[C@H](c2ccc(OC(F)(F)F)cc2)C[C@H](c2nc(C3CC3)no2)C1", "test": "cell-free assay, competition with immobilised ligand", "setting": "1 µM", "remaining binding [%]": 100}
{"Compound": "O=C(c1ccc(Nc2ncc(Cl)c(-c3cc4ccccc4s3)n2)cc1)N1CCC(N2CCCC2)CC1", "test": "binding, competition with immobilised ligand", "setting": "1 µM", "remaining binding [%]": 62}
{"Compound": "CO[C@@H](C)c1c(Nc2ccc([C@@H](N(C)C(=O)C3CCS(=O)(=O)CC3)C(F)(F)F)cc2)cnc2cc(Cl)nn12", "test": "cell-free assay, competition with immobilised ligand", "setting": "1 µM", "remaining binding [%]": 100}
{"Compound": "CCN1CCN(Cc2ccc(C(=O)Nc3ccc(C)c(Oc4ccc5c(c4)CC(=O)N5)c3)cc2C(F)(F)F)CC1", "test": "binding, competition with immobilised ligand", "setting": "1 µM", "remaining binding [%]": 100}
{"Compound": "CN(c1nccc(-c2cnn3ncccc23)n1)C1CC1", "test": "binding", "setting": "1 µM", "remaining binding [%]": 100}
{"Compound": "COc1ccc2cc(OCC3(C(=O)O)CN(C(=O)c4ccc(F)cc4)C3)ccc2c1", "test": "cell-free assay, competition with immobilised ligand", "setting": "1 µM", "remaining binding [%]": 86}
{"Compound": "c1cnn2ncc(-c3ccnc(N4CCC45COC5)n3)c2c1", "test": "binding", "setting": "1 µM", "remaining binding [%]": 72}
{"Compound": "Cc1cnc(Nc2ccc(C(=O)N3CCC(N4CCCC4)CC3)cc2)nc1-c1cc2ccccc2s1", "test": "binding, competition with immobilised ligand", "setting": "1 µM", "remaining binding [%]": 62}
